# HNF4A DNA FP: change in binding of human HNF4 alpha to DNA; P41235; activity change, % at 10 µM; HNF4a-FITC DNA binding, fluorescence polarization, 1 h; hit rate 0.3% among 360,000; in the data active = activity change above about 30%, passing the limit was not always enough
# Rin1 Abl inh: inhibitors of human Rin1-Abl protein interaction; P00519+Q13671; TR-FRET Rin1/Abl binding, biochemical; inhibition, % at 7.35 µM; hit rate 0.4% among 360,000; in the data active = inhibition above about 5%, passing the limit was not always enough
# CSN deneddyl inh: blocks human CSN-mediated cullin deneddylation | hit rate 0.38% among 360,000 | inhibition, % at 12.5 µM | Purified CSN, SCF-Nedd8-OG deneddylation, fluorescence polarization | Q92905;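 active = pattern-corrected inhibition above about 35%, with an unprinted fluorescence ratio check between 0.5 and 1.5, limit read from the data, passing the limit was not always enough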
# Target sequence (Q92905 whole entry, looked up, one chain of several): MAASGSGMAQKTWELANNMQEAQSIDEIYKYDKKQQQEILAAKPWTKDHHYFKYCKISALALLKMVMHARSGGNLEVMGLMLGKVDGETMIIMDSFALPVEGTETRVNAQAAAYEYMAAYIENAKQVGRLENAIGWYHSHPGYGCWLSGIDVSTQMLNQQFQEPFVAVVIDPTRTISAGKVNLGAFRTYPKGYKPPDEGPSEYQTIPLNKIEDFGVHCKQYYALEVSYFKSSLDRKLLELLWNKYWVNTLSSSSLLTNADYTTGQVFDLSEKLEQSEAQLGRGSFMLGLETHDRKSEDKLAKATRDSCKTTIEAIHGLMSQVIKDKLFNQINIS
#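 Detection – fluorescence polarization · System – HEK293T-derived human Csn5 enzyme · Controls – substrate-only high control, full reaction low control · Timing – 90 min, room temperature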
# TPT1 inh: inhibitors of Candida albicans tRNA 2'-phosphotransferase TPT1 | recombinant caTPT1, FP RNA substrate dephosphorylation | AID 1962 | hit rate 0.81% among 300,000 | inhibition, % at 5 µM;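 active = inhibition above the mean of all tested compounds plus 3 SD, set per screening campaign, cut at about 24% in these data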
# Neddylation inh: blocks human cullin neddylation; hit rate 0.58% among 360,000; TR-FRET cullin neddylation, biochemical; inhibition, % at 25 µM; P61081+Q13564; AID 651699; in the data active = inhibition above about 36%
# Rpn11 inh: inhibitors of human proteasome Rpn11; inhibition, % at 20 µM; AID 588493; hit rate 0.59% among 360,000; human 26S proteasome, Ub4-pepOG fluorescence polarization; 20S core pre-blocked with epoxomicin;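 active = inhibition at 20 µM, scaled to each plate's controls, above about 33%, limit read from the data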
# Target sequence (O00487 whole entry, looked up): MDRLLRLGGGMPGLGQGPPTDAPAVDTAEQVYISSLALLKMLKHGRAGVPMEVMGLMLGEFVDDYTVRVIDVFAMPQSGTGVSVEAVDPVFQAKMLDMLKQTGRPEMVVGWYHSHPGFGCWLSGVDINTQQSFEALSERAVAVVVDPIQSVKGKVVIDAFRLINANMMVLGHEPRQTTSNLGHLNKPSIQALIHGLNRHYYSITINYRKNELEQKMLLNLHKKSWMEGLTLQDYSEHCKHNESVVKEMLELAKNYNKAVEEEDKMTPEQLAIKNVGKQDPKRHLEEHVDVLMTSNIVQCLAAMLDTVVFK
# Neddyl inh conf: cullin neddylation inhibition, confirmation; shares compounds with Neddylation inh; TR-FRET cullin neddylation biochemical assay; calls only at 25 µM; hit rate 13% among 1,800; in the data active = inhibition above about 40%;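 also: neddylation substrate is the cullin 1 ring ligase complex with SKP2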
# Numbers stand for hits; - = inactive; . = no result given; + = active, no number; ! = not active in a repeat. The list is not random: actives were taken first. Their share in the collection is about 2.4%.
SMILES,HNF4A DNA FP,Rin1 Abl inh,CSN deneddyl inh,TPT1 inh,Neddylation inh,Rpn11 inh,Neddyl inh conf
O=C(c1sc2cc(F)ccc2c1Cl)N1CCN(c2ccccc2)CC1,-,-,-,-,-,-,.
Cc1nn(-c2ccccc2)c2nc(Cl)c(C(=O)O)cc12,-,-,-,-,.,-,.
CCCCn1c2nc3ccccc3nc2c2c(=O)n(CC(C)C)cnc21,-,-,-,.,37,-,-
Cc1ccc(S(=O)(=O)NC(=O)NC(C)Cc2ccccc2)cc1 (stereo not drawn),-,-,-,-,-,-,.
Nc1ccccc1S(=O)(=O)NC1=NCCCCC1,-,-,-,-,-,-,.
CCC(=O)N(Cc1ccco1)Cc1cc2cc3c(cc2[nH]c1=O)OCO3,-,-,-,-,41,-,-
COc1ccc2cc(C(=O)C3CCCN(C(=O)/C=C/c4ccccn4)C3)ccc2c1 (stereo not drawn),-,-,-,-,53,-,-
CC1(c2nnnn2-c2ccc3c(c2)OCCO3)CCC(=O)N1Cc1cccc(C(F)(F)F)c1 (stereo not drawn),-,.,-,.,-,.,.
COc1ccc(N2CCN(CCCNC(=O)C(=O)c3c(C)[nH]c4ccccc34)CC2)cc1,-,-,-,-,-,-,.
O=C(Nc1ccc(F)cc1)Nc1ccc(Oc2ncnc3cc(Cl)ccc23)nc1,-,-,-,-,-,-,.
CCc1cc(C(c2ccc(OC)c(OC)c2)N2CCOCC2)c(NC(=O)c2ccccc2)s1 (stereo not drawn),-,-,-,-,53,-,-
O=c1cc(-c2ccccc2)c2ccc(O)c(CN3CCCCC3)c2o1,-,-,-,-,50,-,-
CC(C)(C)c1ccc(C(=O)Nc2ccc3c(c2)C(=O)NC3=O)cc1,-,-,-,-,.,-,.
CCOC(=O)C1=C(C)NC(C)=C(C(=O)OCC)C1C(=O)OCC(=O)N(C)Cc1ccccc1,-,-,-,.,40,-,-
c1csc(-c2nc3nc4ccccc4nc3n2Cc2ccc3c(c2)OCO3)c1,-,-,-,-,37,-,-
COc1ccc(-c2[nH]ncc2/C=C(/C#N)C(=O)NC2CCCCCC2)cc1,-,-,-,-,41,-,-
C=CCc1c(C)c(C#N)c2nc3ccccc3n2c1NCCN(C)C,-,-,-,-,42.9,-,.
CCOc1ccc(C(=O)CCC(=O)NCC(=O)Nc2ccc(F)c(F)c2F)cc1,-,-,-,.,-,-,.
COc1ccc(CNC(=O)CN(c2ccccc2)S(=O)(=O)N(C)C)cc1,-,-,-,-,-,-,.
O=C1CCCC(=NNC(=O)c2cc3ccccc3cc2O)C1,-,-,72,.,-,.,.
CCc1cc(-c2ccc3c(c2)COc2c4ccccc4nn2-3)on1,-,-,-,-,42.8,-,-
Cc1ccc(NC(=O)c2ccc(Cl)c(S(=O)(=O)N3CCCC3)c2)nc1,-,-,-,-,-,-,.
COc1ccc(C(=O)N(C)c2ccccc2C(=O)NCCc2ccccc2)cc1,-,-,-,-,-,-,.
c1coc(CNc2nc(N3CCCCC3)nc3ccccc23)c1,-,-,-,-,38.1,-,-
CCOC(=O)c1cnn2c(N)c(C#N)cnc12,-,-,-,-,39,-,-
SMILES,HNF4A DNA FP,Rin1 Abl inh,CSN deneddyl inh,TPT1 inh,Neddylation inh,Rpn11 inh,Neddyl inh conf
CC(=O)c1ccc(C(=O)Nc2ccc3c(c2)C(=O)NC3=O)cc1,-,-,-,-,45,-,-
CCCNC(=O)c1cc(C2CCCCN2C(=O)c2ccc3ccccc3c2)on1 (stereo not drawn),-,-,-,.,-,-,.
CSc1ccc(/C=C2\C(=N)N3N=C(CC(=O)N4CCOCC4)SC3=NC2=O)cc1,-,-,-,-,-,-,.
CC1=C(C(=O)OCC(C)C)C(c2cc3c(cc2Br)OCO3)NC(=O)N1C (stereo not drawn),-,-,-,-,-,-,.
CCCCCCCCN1C(=O)[C@H](CC(=O)N2CCN(C(=O)OCC)CC2)C[C@@]2(C(=O)OCC)CCCC=C12,-,.,-,.,-,.,.
Cc1ccn2cc(C(=O)Nc3nnc(C)s3)nc2c1,-,-,-,-,40.5,-,-
CN(Cc1cnn(-c2ccccc2)c1)C(=O)c1ccc(S(=O)(=O)NCc2ccco2)cc1,-,-,45,.,-,-,.
Cc1cc(OC(C)C(=O)NCc2ccncc2)c2c(C)c(C)c(=O)oc2c1 (stereo not drawn),-,-,-,-,.,-,.
COc1cc(C(=O)NC2CCN(C)CC2)ccc1Nc1ncc2c(n1)N(C1CCCCC1)CCC(=O)N2C,-,-,-,.,40,-,.
O=c1ccc(-c2ccccc2)nn1Cc1ccc(Cl)cc1,-,-,-,-,-,-,.
COc1ccc(CCNC(=O)c2cc3c(=O)n4cccc(C)c4nc3n(CC3CCCO3)c2=N)cc1 (stereo not drawn),-,-,-,-,44.2,-,-
O=C(COc1ccc2c3c(c(=O)oc2c1)CCCC3)NCCN1CCOCC1,-,-,-,-,51.7,-,-
CCOC(=O)C1CCN(c2cc3c(cc2NC(=O)c2ccccc2OCC)n(C)c(=O)n3C)CC1,-,-,-,-,46,-,-
Cc1cc(NC(=O)CSc2ccc3nnc(-c4ccccn4)n3n2)no1,-,-,-,-,41,-,.
COc1ccccc1NC(=O)NNC(=O)c1ccc2ccccc2c1O,-,-,-,.,40,-,-
Cc1ccc(NS(=O)(=O)c2ccc(NC(=O)C3CC3)cc2)cc1C,-,-,-,.,-,-,.
Cc1ccc(-c2cc(C(=O)N3CCCc4ccccc43)c3ccccc3n2)cc1,-,-,-,-,-,-,.
Nc1cc(N)cc(-c2nc3ccccc3o2)c1,-,-,-,-,-,-,.
CC1CCCC(C)N1C(=O)CN1c2cccc3cccc(c23)S1(=O)=O (stereo not drawn),-,-,-,.,50.9,-,+
N#CCC(=O)N/N=C/c1coc2ccccc2c1=O,-,-,-,-,-,-,.
COC(=O)c1cc(COc2ccc3ccc(=O)oc3c2)c(C)o1,-,-,-,-,56,-,+
Cc1cc(=O)n2c(nc3ccccc32)[nH]1,-,-,-,-,.,-,.
COCc1ccc(CN2CCC(C(=O)Nc3cccc(-c4cscn4)c3)CC2)o1,-,-,-,-,-,-,.
CCn1cc(C(=O)O)c(=O)c2cc(F)c(N3CCN(C(=S)NC(=O)c4ccc(OC)cc4)CC3)cc21,-,-,-,-,53,-,-
COc1ccccc1NC(=O)C(C)OC(=O)CCNS(=O)(=O)c1cccc(C(F)(F)F)c1 (stereo not drawn),-,-,-,.,-,-,.
COCCNc1c2c(c(C#N)c3nc4ccccc4n13)CCCC2,-,-,-,-,52.7,-,+
O=C(CN1CCCN(Cc2ccc(F)cc2Cl)C1=O)NC1CCCC1,-,-,-,-,-,-,.
O=C(NCC(F)(F)F)c1ccc(S(=O)(=O)Nc2ccccc2N2CCCC2)cc1,-,-,72.6,.,-,91.4,.

# Screens deposited in PubChem by several laboratories.
